Values after ≈ are worked out from the molar mass of the structure shown.
Key:
Type in all cases: functional
[1] = system: E6SM; assay: Minimum inhibitory conc. for 50% inhibition of vesicular stomatitis virus induced cytopathicity in E6SM cells; conditions: Homo sapiens
[2] = system: HEL; assay: Minimum inhibitory conc. for 50% inhibition of growth in HEL cells; conditions: Homo sapiens
Summary of the method: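 HEL cell cytotoxicity was measured as inhibition of normal cell growth. The value is the concentration inhibiting growth by 50%.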

[3] = system: E6SM; assay: Minimum inhibitory conc. for 50% inhibition of HSV-2 (G) virus induced cytopathicity in E6SM cells; conditions: Homo sapiens
Summary of the method: (§1)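 Confluent E6SM or Vero monolayers were infected with 100 CCID50 of virus and allowed 1 h of adsorption. Residual virus was then removed. Cultures were incubated with compound in serial dilutions (400, 200, 100, ... µg/mL). Cytopathicity was scored when it was complete in the untreated infected controls.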

[4] = system: E6SM; assay: Minimum inhibitory conc. for 50% inhibition of alteration of morphology in E6SM cells; conditions: Homo sapiens
Summary of the method: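 Toxicity in E6SM, HeLa or Vero cultures was judged by microscopically visible alteration of normal cell morphology. The value is the concentration producing this alteration (50%).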

[5] = system: E6SM; assay: Minimum inhibitory conc. for 50% inhibition of vaccinia virus induced cytopathicity in E6SM cells; conditions: Homo sapiens
[6] = system: E6SM; assay: Minimum inhibitory conc. for 50% inhibition of HSV-1 (KOS) virus induced cytopathicity in E6SM cells; conditions: Homo sapiens
[7] = system: E6SM; assay: Minimum inhibitory conc. for 50% inhibition of TK HSV-1 (B2006) virus induced cytopathicity in E6SM cells; conditions: Homo sapiens; summary of the method: as §1
[8] = system: HEL; assay: Minimum inhibitory conc. for 50% inhibition of TK-VZV (YS/R) virus plaque formation in HEL cells; conditions: Homo sapiens
[9] = system: HEL; assay: Minimum inhibitory conc. for 50% inhibition of VZV (OKA) virus plaque formation in HEL cells; conditions: Homo sapiens
[10] = system: E6SM; assay: Minimum inhibitory conc. for 50% inhibition of HSV-2 (196) virus induced cytopathicity in E6SM cells; conditions: Homo sapiens; summary of the method: as §1
[11] = system: E6SM; assay: Minimum inhibitory conc. for 50% inhibition of HSV-1 (McIntyre) virus induced cytopathicity in E6SM cells; conditions: Homo sapiens
[12] = system: E6SM; assay: Minimum inhibitory conc. for 50% inhibition of HSV-2 (Lyons) virus induced cytopathicity in E6SM cells; conditions: Homo sapiens; summary of the method: as §1
[13] = system: E6SM; assay: Minimum inhibitory conc. for 50% inhibition of HSV-1 (F) virus induced cytopathicity in E6SM cells; conditions: Homo sapiens; summary of the method: as §1
[14] = system: HEL; assay: Minimum inhibitory conc. for 50% inhibition of VZV (YS) virus plaque formation in HEL cells; conditions: Homo sapiens
[15] = system: HEL; assay: Minimum inhibitory conc. for 50% inhibition of TK VZV (07/1) virus plaque formation in HEL cells; conditions: Homo sapiens
[16] = system: HEL; assay: Minimum inhibitory conc. for 50% inhibition of CMV (Davis) virus plaque formation in HEL cells; conditions: Homo sapiens
Summary of the method: (§2)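 HEL cell cultures were inoculated with 100 CCID50 of virus and allowed 1 h of adsorption. Residual virus was then removed. Cultures were incubated with compound at graded concentrations (400, 200, 100, ... µg/mL). Read-out was virus plaque formation, scored when the infected controls were fully affected. The value is the concentration reducing plaque formation by 50%.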

[17] = system: HEL; assay: Minimum inhibitory conc. for 50% inhibition of CMV (AD-169) virus plaque formation in HEL cells; conditions: Homo sapiens; summary of the method: as §2
[18] = system: Vero; assay: Minimum inhibitory conc. for 50% inhibition of Sindbis virus induced cytopathicity in Vero cells; conditions: Chlorocebus sabaeus; summary of the method: as §1
[19] = system: HeLa; assay: Minimum inhibitory conc. for 50% inhibition of Polio-1 virus induced cytopathicity in HeLa cells; conditions: Homo sapiens
[20] = system: Vero; assay: Minimum inhibitory conc. for 50% inhibition of Reo-1 virus induced cytopathicity in Vero cells; conditions: Chlorocebus sabaeus; summary of the method: as §1
[21] = system: HeLa; assay: Minimum inhibitory conc. for 50% inhibition of coxsackie B4 virus induced cytopathicity in HeLa cells; conditions: Homo sapiens
[22] = system: HeLa; assay: Minimum inhibitory conc. for 50% inhibition of morphology […] in HeLa cells; conditions: Homo sapiens
[23] = system: Vero; assay: Minimum inhibitory conc. for 50% inhibition of Parainfluenza-3 virus induced cytopathicity in Vero cells; conditions: Chlorocebus sabaeus; summary of the method: as §1
[24] = system: HeLa; assay: Minimum inhibitory conc. for 50% inhibition of vesicular stomatitis virus induced cytopathicity in HeLa cells; conditions: Homo sapiens
[25] = system: Vero; assay: Minimum inhibitory conc. for 50% inhibition of forest virus induced cytopathicity in Vero cells; conditions: Chlorocebus sabaeus; summary of the method: as §1
[26] = system: Vero; assay: Minimum inhibitory conc. for 50% inhibition of alteration of morphology in Vero cells; conditions: Chlorocebus sabaeus

Compound: Nc1nc2c(ncn2COCCO)c(=O)[nH]1 [ACYCLOVIR]
- MIC [1]: > 200 µg/mL
- MIC [2]: > 200 µg/mL
- MIC [3]: 0.07 µg/mL (≈ 0.311 µM)
- MIC [4]: 400 µg/mL (≈ 1780 µM)
- MIC [5]: > 200 µg/mL
- MIC [6]: 0.04 µg/mL (≈ 0.178 µM)
- MIC [7]: 70 µg/mL (≈ 311 µM)

Compound: O=c1[nH]c(=O)n([C@H]2C[C@H](O)[C@@H](CO)O2)cc1/C=C/Br [BRIVUDINE]
- MIC [8]: > 50 µg/mL
- MIC [9]: 0.0008 µg/mL (≈ 0.0024 µM)
- MIC [10]: > 200 µg/mL
- MIC [11]: 0.007 µg/mL (≈ 0.021 µM)
- MIC [12]: 100 µg/mL (≈ 300 µM)
- MIC [1]: > 200 µg/mL
- MIC [2]: 150 µg/mL (≈ 450 µM)
- MIC [3]: > 200 µg/mL
- MIC [4]: > 400 µg/mL
- MIC [5]: 0.07 µg/mL (≈ 0.21 µM)
- MIC [13]: 0.01 µg/mL (≈ 0.03 µM)
- MIC [6]: 0.004 µg/mL (≈ 0.012 µM)
- MIC [14]: 0.002 µg/mL (≈ 0.006 µM)
- MIC [15]: 5 µg/mL (≈ 15 µM)
- MIC [7]: 7 µg/mL (≈ 21 µM)

Compound: Nc1ccn(C[C@@H](CO)OCP(=O)(O)O)c(=O)n1.O.O [CIDOFOVIR]
- MIC [16]: 0.07 µg/mL
- MIC [17]: 0.06 µg/mL

Compound: Nc1nc2c(ncn2COC(CO)CO)c(=O)[nH]1 [GANCICLOVIR]
- MIC [16]: 0.13 µg/mL (≈ 0.509 µM)
- MIC [17]: 1.5 µg/mL (≈ 5.88 µM)

Compound: NC(=O)c1ncn([C@@H]2O[C@H](CO)[C@@H](O)[C@H]2O)n1 [RIBAVIRIN]
- MIC [18]: 150 µg/mL (≈ 614 µM)
- MIC [19]: 70 µg/mL (≈ 287 µM)
- MIC [20]: 70 µg/mL (≈ 287 µM)
- MIC [21]: 70 µg/mL (≈ 287 µM)
- MIC [22]: > 200 µg/mL
- MIC [23]: 70 µg/mL (≈ 287 µM)
- MIC [24]: 4 µg/mL (≈ 16.4 µM)
- MIC [25]: 300 µg/mL (≈ 1230 µM)
- MIC [26]: > 400 µg/mL
